The results in this text go back to ChEMBL document CHEMBL1135670, “Discovery of 8-hydroxyadenines as a novel type of interferon inducer” (2002).

Experiment [1] is filed under the species Mus musculus. Nature of the experiment: Minimum effective concentration required for more than 1 IU/mL induction of IFN using mice spleen cells. It is filed as functional. As to conditions: read-out: MEC. In short, it runs like this:
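Mouse spleen cells incubated with compound; IFN released into medium measured in IU/mL. Value is the minimum effective concentration, the lowest concentration giving more than 1 IU/mL IFN.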

Experiment [2] relates to Mus musculus. Put plainly: Minimum effective dose required for more than 100 IU/mL induction of IFN using mice after peroral administration. It is filed as functional. The settings on record: po, read-out: MED. In short, it runs like this: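 Compound dosed orally to mice; IFN measured in plasma in IU/mL. Value is the minimum effective dose in mg/kg, the lowest dose giving more than 100 IU/mL IFN.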

SMILES strings stand for the structures.

Take `CCCCCOc1nc(N)c2nc(O)n(Cc3ccccc3)c2n1`: in the experiment listed under Mus musculus [1], the minimal effective concentration turned out to be 0.01 µM. In the experiment on Mus musculus [2], the minimal effective dose was determined as 0.3 mg/kg.

With `Nc1nc(N)c2nc(O)n(Cc3ccccc3)c2n1`, the minimal effective concentration in the experiment listed under Mus musculus [1] was 10 µM.

In the case of `Nc1nc(-c2ccccc2)nc2c1nc(O)n2Cc1ccccc1`, the minimal effective concentration in the experiment filed under Mus musculus [1] was determined as 10 µM. The minimal effective dose with Mus musculus [2] is over 30 mg/kg.

With `Nc1ncnc2[nH]c(O)nc12`, the minimal effective concentration in the experiment listed under Mus musculus [1] is over 10 µM.

Take `Cc1nc(N)c2nc(O)n(Cc3ccccc3)c2n1`: the minimal effective concentration in the experiment filed under Mus musculus [1] is 1 µM. In addition, the minimal effective dose with Mus musculus [2] came to 3 mg/kg.

`CCNc1nc(N)c2nc(O)n(Cc3ccccc3)c2n1`: in the experiment listed under Mus musculus [1], the minimal effective concentration was 1 µM.

Take `CCCOc1nc(N)c2nc(O)n(Cc3ccccc3)c2n1`: the minimal effective concentration in the experiment filed under Mus musculus [1] is 0.01 µM. Moreover, the minimal effective dose with Mus musculus [2] is 0.3 mg/kg.

As to `CCOc1nc(N)c2nc(O)n(Cc3ccccc3)c2n1`, the minimal effective concentration in the experiment listed under Mus musculus [1] is 0.1 µM. For the same molecule, in the experiment on Mus musculus [2], the minimal effective dose was found to be 0.3 mg/kg.

With `COc1cccc(Cn2c(O)nc3c(N)ncnc32)c1`, the minimal effective concentration in the experiment listed under Mus musculus [1] came out at 10 µM.

As for `COc1ccc(Cn2c(O)nc3c(N)ncnc32)cc1`, in the experiment filed under Mus musculus [1], the minimal effective concentration worked out at 10 µM.

Take `COc1nc2c(N)ncnc2n1Cc1ccccc1`: in the experiment filed under Mus musculus [1], the minimal effective concentration was over 10 µM.

Take `Nc1ncnc2c1nc(O)n2Cc1ccc(F)cc1`: the minimal effective concentration in the experiment listed under Mus musculus [1] amounted to 10 µM. Further, in the experiment on Mus musculus [2], the minimal effective dose was determined as 30 mg/kg.

For the molecule `Nc1nc(SCc2ccccc2)nc2c1nc(O)n2Cc1ccccc1`, the minimal effective concentration in the experiment filed under Mus musculus [1] is 0.1 µM. For the same molecule, the minimal effective dose in the experiment on Mus musculus [2] was over 1 mg/kg.

With `CCCCOc1nc(N)c2[nH]c(=O)n(Cc3ccccc3)c2n1`, the minimal effective concentration in the experiment listed under Mus musculus [1] stood at 0.001 µM. In the experiment with Mus musculus [2], the minimal effective dose is 0.1 mg/kg.

With `CCCCc1nc(N)c2nc(O)n(Cc3ccccc3)c2n1`, the minimal effective concentration in the experiment filed under Mus musculus [1] came to 0.03 µM. In the experiment on Mus musculus [2], the minimal effective dose turned out to be 0.3 mg/kg.

As for `Nc1ncnc2c1nc(Br)n2Cc1ccccc1`, in the experiment filed under Mus musculus [1], the minimal effective concentration is over 10 µM.

Regarding `CCCc1nc(N)c2nc(O)n(Cc3ccccc3)c2n1`, in the experiment filed under Mus musculus [1], the minimal effective concentration was 1 µM. In the experiment on Mus musculus [2], the minimal effective dose stood at 3 mg/kg.

For `CCCCNc1nc(N)c2nc(O)n(Cc3ccccc3)c2n1`, in the experiment filed under Mus musculus [1], the minimal effective concentration is 0.1 µM. Besides, the minimal effective dose in the experiment with Mus musculus [2] was determined as 0.1 mg/kg.

With `CCc1nc(N)c2nc(O)n(Cc3ccccc3)c2n1`, the minimal effective concentration in the experiment filed under Mus musculus [1] was determined as 1 µM. Also, in the experiment on Mus musculus [2], the minimal effective dose is 3 mg/kg.

`Cc1nc2c(N)ncnc2n1Cc1ccccc1`: the minimal effective concentration in the experiment filed under Mus musculus [1] was over 10 µM.

For the molecule `Nc1ncnc2c1nc(O)n2-c1ccccc1`, in the experiment filed under Mus musculus [1], the minimal effective concentration was over 10 µM.

Turning to `CCCCSc1nc(N)c2nc(O)n(Cc3ccccc3)c2n1`, in the experiment listed under Mus musculus [1], the minimal effective concentration amounted to 0.01 µM. Besides, the minimal effective dose with Mus musculus [2] was 0.3 mg/kg.

For `CCCCCSc1nc(N)c2nc(O)n(Cc3ccccc3)c2n1`, the minimal effective concentration in the experiment listed under Mus musculus [1] came out at 10 µM. Further, the minimal effective dose in the experiment with Mus musculus [2] was 1 mg/kg.

Turning to `Nc1ncnc2c1nc(Cl)n2Cc1ccccc1`, the minimal effective concentration in the experiment filed under Mus musculus [1] was over 10 µM.

Turning to `CSc1nc(N)c2nc(O)n(Cc3ccccc3)c2n1`, the minimal effective concentration in the experiment listed under Mus musculus [1] came out at 0.1 µM. Moreover, the minimal effective dose in the experiment on Mus musculus [2] was 0.1 mg/kg.

As for `Nc1nc(S)nc2c1nc(O)n2Cc1ccccc1`, the minimal effective concentration in the experiment listed under Mus musculus [1] came out at 10 µM.

As to `CCCSc1nc(N)c2nc(O)n(Cc3ccccc3)c2n1`, in the experiment listed under Mus musculus [1], the minimal effective concentration is 0.01 µM. Further, the minimal effective dose with Mus musculus [2] was determined as 0.1 mg/kg.

For the molecule `NNc1nc2c(N)ncnc2n1Cc1ccccc1`, the minimal effective concentration in the experiment listed under Mus musculus [1] was over 10 µM.

For the molecule `CCSc1nc(N)c2nc(O)n(Cc3ccccc3)c2n1`, the minimal effective concentration in the experiment listed under Mus musculus [1] worked out at 0.1 µM. Also, the minimal effective dose in the experiment with Mus musculus [2] stood at 0.1 mg/kg.

`Nc1ncnc2c1nc(I)n2Cc1ccccc1`: in the experiment listed under Mus musculus [1], the minimal effective concentration was over 10 µM.

In the case of `Nc1ncnc2c1nc(O)n2Cc1cccc2ccccc12`, the minimal effective concentration in the experiment filed under Mus musculus [1] is 10 µM.

For the molecule `COc1ccccc1Cn1c(O)nc2c(N)ncnc21`, in the experiment filed under Mus musculus [1], the minimal effective concentration stood at 10 µM.

For `COc1nc(N)c2nc(O)n(Cc3ccccc3)c2n1`, the minimal effective concentration in the experiment filed under Mus musculus [1] is 0.1 µM. The minimal effective dose in the experiment with Mus musculus [2] was over 1 mg/kg.

On to `Nc1nc(O)nc2c1nc(O)n2Cc1ccccc1`, for which, in the experiment filed under Mus musculus [1], the minimal effective concentration stood at 0.1 µM. Besides, in the experiment with Mus musculus [2], the minimal effective dose was found to be 1 mg/kg.

Take `CCCCCNc1nc(N)c2nc(O)n(Cc3ccccc3)c2n1`: the minimal effective concentration in the experiment listed under Mus musculus [1] was found to be 0.1 µM. Also, in the experiment on Mus musculus [2], the minimal effective dose was 0.3 mg/kg.

For `Cc1ccc(Cn2c(O)nc3c(N)ncnc32)cc1`, in the experiment listed under Mus musculus [1], the minimal effective concentration worked out at 10 µM.

For the molecule `CSc1nc2c(N)ncnc2n1Cc1ccccc1`, the minimal effective concentration in the experiment listed under Mus musculus [1] was over 10 µM.

`Nc1ncnc2c1nc(S)n2Cc1ccccc1`: in the experiment filed under Mus musculus [1], the minimal effective concentration is 10 µM. The minimal effective dose with Mus musculus [2] is over 30 mg/kg.

In the case of `Nc1ncnc2c1nc(O)n2C1CCCC1`, the minimal effective concentration in the experiment filed under Mus musculus [1] was over 10 µM.

On to `CCCNc1nc(N)c2nc(O)n(Cc3ccccc3)c2n1`, for which the minimal effective concentration in the experiment filed under Mus musculus [1] amounted to 0.1 µM. Also, the minimal effective dose in the experiment with Mus musculus [2] came to 1 mg/kg.

Regarding `Nc1ncnc2c1nc(O)n2Cc1ccc(Cl)cc1`, the minimal effective concentration in the experiment filed under Mus musculus [1] stood at 10 µM. For the same molecule, in the experiment with Mus musculus [2], the minimal effective dose is 30 mg/kg.

Regarding `CCCCn1c(O)nc2c(N)ncnc21`, in the experiment listed under Mus musculus [1], the minimal effective concentration is over 10 µM.

On to `CNc1nc(N)c2nc(O)n(Cc3ccccc3)c2n1`, for which the minimal effective concentration in the experiment listed under Mus musculus [1] is 1 µM.

With `Nc1ncnc2c1nc(O)n2Cc1ccccc1`, the minimal effective concentration in the experiment filed under Mus musculus [1] amounted to 10 µM. In addition, the minimal effective dose in the experiment with Mus musculus [2] stood at 30 mg/kg.

Consider `CCCC[S+]([O-])c1nc(N)c2nc(O)n(Cc3ccccc3)c2n1` (centres undefined), for which, in the experiment listed under Mus musculus [1], the minimal effective concentration amounted to 0.01 µM. For the same molecule, in the experiment with Mus musculus [2], the minimal effective dose worked out at 1 mg/kg.

Consider `Nc1ncnc2c1nc(O)n2CCc1ccccc1`, for which the minimal effective concentration in the experiment filed under Mus musculus [1] is over 10 µM.

Turning to `Nc1ncnc2c1ncn2Cc1ccccc1` [9-BENZYL-9H-ADENINE], the minimal effective concentration in the experiment filed under Mus musculus [1] is over 10 µM.

Regarding `CC(C)Cn1cnc2c(N)nc3ccccc3c21` [IMIQUIMOD], in the experiment listed under Mus musculus [1], the minimal effective concentration was found to be 1 µM. In the experiment on Mus musculus [2], the minimal effective dose was 3 mg/kg.
